Among the data in ChEMBL document CHEMBL1157772, “In vitro cytotoxic activity of isolated acridones alkaloids from Zanthoxylum leprieurii Guill. et Perr” (Bioorg Med Chem, 2010) are IC50 values, retold here.

What all share (format): functional, cell-based
Assay [1] has as its system A549. Description: Cytotoxicity against human A549 cells after 48 hrs by resazurin reduction assay. To be noted: A549, 48 h. In short, it runs like this: (§1)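 Cell lines from ATCC, grown in MEM with Earle's salts, 10% fetal calf serum, vitamins, sodium pyruvate, non-essential amino acids, penicillin/streptomycin, at 37 °C, 5% CO2. Cells (5 × 10^3/well) adhered 16 h, then exposed 48 h to increasing concentrations in medium with 0.25% (v/v) final DMSO. Resazurin reduction read by fluorescence (ex 530/em 590 nm). IC50 as mean ± SD, two experiments in triplicate.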
On the technique in general: The colour change of resazurin is a common sign of viable cells or microbes.

In assay [2] the test system is DLD-1. Description: Cytotoxicity against human DLD1 cells after 48 hrs by resazurin reduction assay. To be noted: DLD-1, 48 h. In short, it runs like this: as §1
A short description of assay [3]: Cytotoxicity against human WS1 cells after 48 hrs by resazurin reduction assay. Conditions: WS1, 48 h. In short, it runs like this: as §1

Usually IC50 stands for the concentration at which inhibition is half-maximal. Turning to `COc1cc2ccc(=O)oc2cc1OC` [SCOPARONE], the IC50 in assay [1], in assay [2] and in assay [3] was greater than 100 µM each time.
On to `COc1cc(O)cc2c1c(=O)c1ccccc1n2C` [TEGERRARDIN A], for which the figures for the IC50 in assay [1], in assay [2] and in assay [3] were 36 µM, 71 µM and 42 µM, respectively.
As for `COc1cc(O)c2c(=O)c3ccccc3n(C)c2c1`, the results for the IC50 in assay [1], in assay [2] and in assay [3] were 31 µM, 27 µM and 51 µM, respectively.
In the same order, the values of `CCCCCCCCCCCCCCCCCCCCCCCC(=O)NCCc1ccc(O)cc1` are greater than 100 µM, greater than 100 µM and greater than 100 µM.
Turning to `COc1cc([C@@H]2c3cc4c(cc3[C@@H](O[C@@H]3O[C@@H]5CO[C@@H](C)O[C@H]5[C@H](O)[C@H]3O)[C@H]3COC(=O)[C@H]23)OCO4)cc(OC)c1O` [ETOPOSIDE], the half-maximal inhibitory concentration (IC50) in assay [1] worked out at 16 µM; in assay [2], 10 µM; in assay [3] it was 4.3 µM.
As for `COc1cc2c(c(O)c1OC)c(=O)c1ccccc1n2C` [ARBORININE], the IC50 in assay [1] is 35 µM; in assay [2], 74 µM; in assay [3] it was 56 µM.
On the same counts, the results for `COc1c(O)cc2c(c1OC)c(=O)c1ccccc1n2C` are 52 µM, 77 µM and 74 µM.
Regarding `COc1cc(O)c(OC)c2c1c(=O)c1ccccc1n2C`, the IC50 in assay [1], in assay [2] and in assay [3] was greater than 100 µM throughout.
On to `COc1ccc([C@@H]2CC(=O)c3c(O)cc(O[C@@H]4O[C@H](CO[C@@H]5O[C@@H](C)[C@H](O)[C@@H](O)[C@H]5O)[C@@H](O)[C@H](O)[C@H]4O)cc3O2)cc1O` [HESPERIDIN], for which the IC50 in assay [1], in assay [2] and in assay [3] was greater than 100 µM throughout.
